Test [1] has as its system P388. Kind of test: Antitumor activity against P-388 lymphocytic leukemia implanted CDF1 mice to that of control when 100 mg/kg compound administered. It is filed as functional, Mus musculus. Summed up:
(§1)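 CDF1 mice given 10^6 P-388 lymphocytic leukemia cells ip on day 0; drug given ip as a suspension in klucel or in saline plus Tween 80 on days 1, 5 and 9, starting 24 h after tumor transplantation; six mice per group. Read-outs are treated/control (T/C, %) and body weight change in g as treated/control.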

Test [2] relates to P388. As to the kind of experiment: Antitumor activity against P-388 lymphocytic leukemia implanted CDF1 mice to that of control when 200 mg/kg compound administered. It is filed as functional, Mus musculus. Summed up: as §1
For test [3], the system named is P388. Kind of test: Antitumor activity against P-388 lymphocytic leukemia implanted CDF1 mice to that of control when 400 mg/kg compound administered. It is filed as functional, Mus musculus. In a few lines:
as §1

Test [4] relates to P388. As to the kind of experiment: Change in body weight of P-388 lymphocytic leukemia implanted CDF1 mice to that of control when 200 mg/kg compound administered; T/C= 2.1/1.3. It is filed as functional, Mus musculus. In a few lines: as §1
Test [5] concerns P388. Kind of test: Change in body weight of P-388 lymphocytic leukemia implanted CDF1 mice to that of control when 400 mg/kg compound administered; T/C= 0.8/1.3. It is filed as functional, Mus musculus. In a few lines: as §1
For test [6], the system named is P388. As to the kind of experiment: Change in body weight of P-388 lymphocytic leukemia implanted CDF1 mice to that of control when 100 mg/kg compound administered; T/C= 3.3/1.3. It is filed as functional, Mus musculus. Summed up: as §1
Test [7] concerns P388. As to the kind of experiment: Change in body weight of P-388 lymphocytic leukemia implanted CDF1 mice to that of control when 200 mg/kg compound administered; T/C= 1.1/5. It is filed as functional, Mus musculus. Summed up:
as §1

In test [8] the test system is P388. Kind of test: Change in body weight of P-388 lymphocytic leukemia implanted CDF1 mice to that of control when 400 mg/kg compound administered; T/C= -2.5/5. It is filed as functional, Mus musculus. In a few lines:
as §1

For test [9], the system named is P388. Kind of test: Change in body weight of P-388 lymphocytic leukemia implanted CDF1 mice to that of control when 100 mg/kg compound administered; T/C= 1.5/5. It is filed as functional, Mus musculus. Summed up: as §1
In test [10] the test system is L1210. Kind of test: Growth inhibition of cultured L-1210 cells after 48-h exposure to compound at 1.6 x 10E-8 M/mL in trail 1. As to conditions: Mus musculus, L1210, 48 h. It is filed as functional.
In test [11] the test system is L1210. Kind of test: Growth inhibition of cultured L-1210 cells after 48-h exposure to compound at 1.6 x 10E-8 M/mL in trail 2. It is filed as functional. As to conditions: Mus musculus, L1210, 48 h.
For test [12], the system named is L1210. As to the kind of experiment: Growth inhibition of cultured L-1210 cells after 48-h exposure to compound at 4 x 10E-9 M/mL in trail 1. It is filed as functional. As to conditions: Mus musculus, L1210, 48 h.
Test [13] relates to P388. As to the kind of experiment: Change in body weight of P-388 lymphocytic leukemia implanted CDF1 mice to that of control when 200 mg/kg compound administered; T/C=1.5/0.5. It is filed as functional, Mus musculus. In a few lines: as §1
Test [14] relates to P388. Kind of test: Change in body weight of P-388 lymphocytic leukemia implanted CDF1 mice to that of control when 400 mg/kg compound administered; T/C= -0.8/5. It is filed as functional, Mus musculus. Summed up: as §1
Test [15] relates to Sarcoma-180. Kind of test: Growth inhibition of cultured Sarcoma 180 cells after 48-h exposure to compound at 1.6 x 10E-8 M/mL in trail 1. It is filed as functional. As to conditions: Mus musculus, Sarcoma-180, 48 h.
In test [16] the test system is Sarcoma-180. Kind of test: Growth inhibition of cultured Sarcoma 180 cells after 48-h exposure to compound at 1.6 x 10E-8 M/mL in trail 2. It is filed as functional. As to conditions: Mus musculus, Sarcoma-180, 48 h.
For test [17], the system named is Sarcoma-180. Kind of test: Growth inhibition of cultured Sarcoma cells after 48-h exposure to compound at 4 x 10E-9 M/mL in trail 1. It is filed as functional. As to conditions: Mus musculus, Sarcoma-180, 48 h.
In test [18] the test system is Sarcoma-180. Kind of test: Growth inhibition of cultured Sarcoma cells after 48-h exposure to compound at 4 x 10E-9 M/mL in trail 2. It is filed as functional. As to conditions: Mus musculus, Sarcoma-180, 48 h.
The subject of test [19] is L1210. As to the kind of experiment: Growth inhibition of cultured L-1210 cells after 48-h exposure to compound at 4 x 10E-9 M/mL in trail 2. As to conditions: Mus musculus, L1210, 48 h. It is filed as functional.
For test [20], the system named is P388. Kind of test: Change in body weight of P-388 lymphocytic leukemia implanted CDF1 mice to that of control when 100 mg/kg compound administered; T/C=1.5/0.5. It is filed as functional, Mus musculus. In a few lines: as §1
The subject of test [21] is P388. As to the kind of experiment: Antitumor activity against P-388 lymphocytic leukemia implanted CDF1 mice to that of control when 400 mg/kg compound administered; toxic. Also on record: dose 400 mg/kg. As to conditions: Mus musculus. It is filed as functional, organism-based. In a few lines: as §1
In test [22] the test system is P388. Kind of test: Change in body weight of P-388 lymphocytic leukemia implanted CDF1 mice to that of control when 200 mg/kg compound administered; T/C= 1/1.3. It is filed as functional, Mus musculus. In a few lines: as §1
Test [23] has as its system P388. As to the kind of experiment: Change in body weight of P-388 lymphocytic leukemia implanted CDF1 mice to that of control when 100 mg/kg compound administered; T/C= -0.2/1.3. It is filed as functional, Mus musculus. Summed up:
as §1

The values below come from ChEMBL document CHEMBL1121729, “N*-N*-S* tridentate ligand system as potential antitumor agents” (1981).

SMILES strings stand for the structures.

For the compound `CN(C)C(=S)c1cccc(-c2ccccn2)n1`, the results for the T/C in the test with P388 [1], in the test with P388 [2] and with P388 [3] were 95%, 95% and 91%, respectively. Further, the values for the Change in weight with P388 [4], with P388 [5] and in the test on P388 [6] were 2.1, 0.8 and 3.3, respectively.
For `NC(=S)c1ccc2ccc3cccnc3c2n1`, the values for the T/C in the test on P388 [1], with P388 [2] and in the test with P388 [3] were 100%, 106% and 112%, respectively. Besides, the Change in weight in the test with P388 [7] is 1.1; with P388 [8], -2.5; with P388 [9], 1.5.
As for `NC(=S)c1cccc(-c2ccccn2)n1`, the inhibition at 0.016 µM in the test on L1210 [10] was 95%; in the test with L1210 [11] it was 93%; in the test with Sarcoma-180 [15] it was 85%; in the test on Sarcoma-180 [16], 60%. In addition, the inhibition at 0.004 µM worked out at 51% with L1210 [12], 35% in the test with Sarcoma-180 [17], 10% in the test with Sarcoma-180 [18] and 32% in the test on L1210 [19]. Besides, the T/C was 112% in the test on P388 [1], 125% with P388 [2] and 143% with P388 [3]. Besides, the Change in weight in the test on P388 [13] is recorded as 1.5; in the test on P388 [14] it was -0.8; in the test with P388 [20], 1.5.
As to `C/N=C(/S)c1cccc(-c2ccccn2)n1`, the T/C in the test with P388 [1] was 91%; in the test on P388 [2], 83%; in the test on P388 [21], “Toxic”. Moreover, the Change in weight was 1 in the test on P388 [22] and -0.2 with P388 [23].
